Assay results from publication PMC3582387 (Chemistry & biology, 2012).

What was measured:
MCL-1ΔNΔC [1] = biological target: T1, MCL-1ΔNΔC (Homo sapiens, UniProt Q07820); assay: BAX-mediated liposomal release assay, suppression by MCL-1ΔNΔC; type: biochemical; settings: 20 nM tBID, 250 nM BAX
MCL-1ΔNΔC [2] = biological target: T1, MCL-1ΔNΔC; assay: Competitive FP assay against the FITC-BID BH3/MCL-1ΔNΔC interaction; type: binding
[3] = test system: BCL-XL-rescued p185+Arf−/−/Mcl-1-deleted B-ALL cells; assay: Cell viability; type: cell-based, murine
[4] = test system: MCL-1-rescued p185+Arf−/−/Mcl-1-deleted B-ALL cells; assay: Cell viability; type: cell-based, murine
How it was run: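 B-ALL cells come from Mcl-1f/f Arf−/− mouse marrow transformed with BCR-ABL(p185)-IRES-luciferase. They were stably transduced with MSCV-Puro-Mcl-1, and endogenous Mcl-1 was then deleted with MSCV-Cre-IRES-GFP; cells are kept in RPMI 1640/10% FBS. Cells (4×10^4/well) get serial dilutions of test compound or 0.4% DMSO in DMEM at 37 °C, with CellTiter-Glo luminescence read at 24 h. Data are normalized to vehicle; runs are at least duplicate and repeated twice with independent cultures.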

MCL-1ΔNΔC [5] = biological target: T1, MCL-1ΔNΔC; assay: Competitive FP assay against the FITC-MCL-1 SAHBA/MCL-1ΔNΔC interaction; type: binding
Bax−/−Bak−/− MEFs [6] = assay: Cell viability, Bax−/−Bak−/− MEFs; type: cell-based, mouse; settings: same dose range as leukemia cells, 24 h
How it was run: (§1)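 MEFs (wild-type or Bax−/−Bak−/−) are maintained in supplemented high-glucose DMEM (10% FBS, antibiotics, L-glutamine, HEPES, β-mercaptoethanol). They are plated at 5×10^3 cells/well and allowed 24 h before exposure to serially diluted test compound, with 0.4% DMSO as vehicle. Viability is read as CellTiter-Glo luminescence after 24 h of treatment.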

Bax−/−Bak−/− MEFs [7] = assay: Caspase 3/7 activation, Bax−/−Bak−/− MEFs; type: cell-based, mouse; settings: 8 h
How it was run: (§2)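 Wild-type or Bax−/−Bak−/− mouse embryonic fibroblasts are kept in high-glucose DMEM with 10% FBS, penicillin/streptomycin, 2 mM L-glutamine, 50 mM HEPES, non-essential amino acids and 50 µM β-mercaptoethanol. Cells are seeded at 5×10^3/well for 24 h, then given serial dilutions of test compound or vehicle (0.4% DMSO). Caspase-Glo 3/7 reagent is added at 8 h and luminescence is read.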

wild-type MEFs [8] = assay: Cell viability, wild-type MEFs; type: cell-based, mouse; settings: same dose range as leukemia cells, 24 h
How it was run: as §1

wild-type MEFs [9] = assay: Caspase 3/7 activation, wild-type MEFs; type: cell-based, mouse; settings: 8 h
How it was run: as §2

[10] = test system: BCL-XL-rescued p185+Arf−/−/Mcl-1-deleted B-ALL cells; assay: Caspase 3/7 activation; type: cell-based, murine; settings: 8 h post-treatment
BCL-XLΔC = BCL-XLΔC (Homo sapiens, UniProt Q07817); assay: Competitive FP assay against the FITC-BID BH3/BCL-XLΔC interaction; type: binding
BCL-XLΔC, sequence (Q07817 1-212 limits assumed, stated change not applied): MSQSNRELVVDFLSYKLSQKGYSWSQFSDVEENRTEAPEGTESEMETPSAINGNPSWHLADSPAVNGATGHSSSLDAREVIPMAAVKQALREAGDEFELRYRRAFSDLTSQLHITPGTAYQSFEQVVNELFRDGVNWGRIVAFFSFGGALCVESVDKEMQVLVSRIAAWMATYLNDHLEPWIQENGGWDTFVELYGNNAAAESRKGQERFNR

MCL-1/BAK complex = MCL-1/BAK complex (Mus musculus, UniProt P97287); assay: Co-immunoprecipitation of MCL-1/BAK complex in MCL-1-reconstituted B-ALL cells; type: cell-based, murine; settings: 6 h incubation
MCL-1/BAK complex, sequence (P97287 whole entry, one chain of several): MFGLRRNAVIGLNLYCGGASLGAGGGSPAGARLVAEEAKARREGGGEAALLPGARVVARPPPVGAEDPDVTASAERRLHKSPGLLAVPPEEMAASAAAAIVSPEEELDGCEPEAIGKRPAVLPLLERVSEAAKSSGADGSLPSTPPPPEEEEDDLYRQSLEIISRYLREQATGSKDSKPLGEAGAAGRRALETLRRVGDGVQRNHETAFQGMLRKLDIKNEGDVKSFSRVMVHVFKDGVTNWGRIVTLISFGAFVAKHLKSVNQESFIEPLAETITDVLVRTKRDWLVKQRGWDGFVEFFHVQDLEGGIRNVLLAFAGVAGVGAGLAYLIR
How it was run: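 MCL-1-reconstituted Mcl-1-deleted B-ALL cells (5×10^6) were given vehicle or test compound for 6 h. Lysate was precleared on protein A/G, then taken with anti-MCL-1 overnight at 4°C plus A/G beads for 1 h. After three washes and elution at 90°C, SDS-PAGE/Western probed MCL-1 and BAK.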

[11] = test system: MCL-1-rescued p185+Arf−/−/Mcl-1-deleted B-ALL cells; assay: Caspase 3/7 activation; type: cell-based, murine; settings: 8 h post-treatment
How it was run: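 Mcl-1-floxed Arf−/− mouse marrow was transformed with p185-IRES-luciferase, stably rescued with MSCV-Puro-Mcl-1, and endogenous Mcl-1 was deleted via MSCV-Cre-IRES-GFP. Cells were kept in supplemented RPMI 1640 and seeded at 4×10^4/well. Serial dilutions of test compound or vehicle (0.4% DMSO) were added in DMEM at 37°C. Caspase-Glo 3/7 luminescence was read at 8 h. Values were normalized to vehicle (mean ± SEM, ≥duplicate, two independent cultures).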

T1 sequence (Q07820 172-327, stated change not applied): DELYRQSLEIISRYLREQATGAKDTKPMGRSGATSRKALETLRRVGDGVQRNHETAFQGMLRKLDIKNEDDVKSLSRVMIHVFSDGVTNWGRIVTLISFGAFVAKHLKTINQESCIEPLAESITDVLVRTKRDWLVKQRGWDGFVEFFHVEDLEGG

| SMILES | Blockade of MCL-1ΔNΔC suppression of tBID-induced BAX activation (liposomal release) (MCL-1ΔNΔC [1]) | Competition with FITC-BID BH3 for MCL-1ΔNΔC binding (in words) (MCL-1ΔNΔC [2]) | IC50 ([3]; Mus musculus, 24 h, read-out: IC50, cell viability of BCL-XL-dependent cells) [µM] | Effect on viability of MCL-1-dependent cells (in words) ([4]; CellTiter-Glo at 24 h) | Competition with FITC-MCL-1 SAHBA for MCL-1ΔNΔC binding (in words) (MCL-1ΔNΔC [5]) | Effect on viability of Bax−/−Bak−/− MEFs (Bax−/−Bak−/− MEFs [6]) | Caspase 3/7 activation in Bax−/−Bak−/− MEFs (Bax−/−Bak−/− MEFs [7]) | Effect on viability of wild-type MEFs (wild-type MEFs [8]) | Caspase 3/7 activation in wild-type MEFs (wild-type MEFs [9]) | Caspase 3/7 activation in BCL-XL-dependent cells [10] | IC50 (MCL-1ΔNΔC [2]) [µM] | Fold difference of IC50 for MCL-1ΔNΔC versus IC50 of ABT-737 for BCL-XLΔC (MCL-1ΔNΔC [2]; competition with FITC-BID BH3, MIM1 less potent) [fold] | Effect on viability of BCL-XL-dependent cells (in words) ([3]; CellTiter-Glo at 24 h) | IC50 ([4]; Mus musculus, 24 h, read-out: IC50, cell viability of MCL-1-dependent cells) [µM] | IC50 (BCL-XLΔC) [µM] | Dissociation of the inhibitory MCL-1/BAK complex (co-immunoprecipitation) (MCL-1/BAK complex) | Caspase 3/7 activation in MCL-1-dependent cells [11] |
| --- | --- | --- | --- | --- | --- | --- | --- | --- | --- | --- | --- | --- | --- | --- | --- | --- | --- |
| CN(C)CC[C@H](CSc1ccccc1)Nc1ccc(S(=O)(=O)NC(=O)c2ccc(N3CCN(Cc4ccccc4-c4ccc(Cl)cc4)CC3)cc2)cc1[N+](=O)[O-] [ABT-737, reference compound] | had no effect on MCL-1ΔNΔC activity | showed no activity toward MCL-1ΔNΔC | 1.6 | no effect on the MCL-1-dependent cells | had no effect | no significant effect | no observed caspase 3/7 activation | no significant effect | no observed caspase 3/7 activation | dose-responsive caspase 3/7 activation |  |  |  |  |  |  |  |
| Cc1cs/c(=N\C2CCCCC2)n1/N=C/c1ccc(O)c(O)c1O [MIM1, 4-((E)-(((Z)-2-(cyclohexylimino)-4-methylthiazol-3(2H)-yl)imino)methyl)benzene-1,2,3-triol] | preventing BAX suppression by MCL-1ΔNΔC |  |  |  |  | no significant effect | no observed caspase 3/7 activation | no significant effect | no observed caspase 3/7 activation |  | 4.8 | 7.5 | little to no effect on the BCL-XL-dependent cells | 4.2 | > 50 | dose-dependent dissociation of the inhibitory MCL-1/BAK complex | dose-dependent induction of caspase 3/7 activity |
